Data reported in ChEMBL document CHEMBL3244362, “Photoaffinity labeling of the angiotensin II receptor. 3. Receptor inactivation with photolabile hormone analogues” (J Med Chem, 1979).
Activity calls are given as the source filed them. No cut-off for these calls is given here. Square brackets hold non-standard residues; d marks the D form. Peptide text beside a SMILES is read from it. Phe(4-NO2) = N[C@@H](Cc1ccc([N+](=O)[O-])cc1)C(=O)O; Phe(4-N3) = [N-]=[N+]=Nc1ccc(C[C@H](N)C(=O)O)cc1; Phe(4-N2+) = N#[N+]c1ccc(C[C@H](N)C(=O)O)cc1; Sar = CNCC(=O)O

Columns and labels:
Oryctolagus cuniculus [1] = organism: Oryctolagus cuniculus; experiment: Agonist activity at angiotensin 2 receptor in albino New Zealand rabbit aorta in absence of UV light; assay type: tissue-based
Method in brief: (§1)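 Rabbit aortic strips were suspended in Krebs solution at 37 °C, gassed with 95% O2/5% CO2, at 2.0 g tension, and equilibrated 60–90 min with bath changes every 10–15 min. Isometric contraction was recorded by force transducer in the dark. PD2 is the −log agonist concentration giving half-maximal contraction. pA2 is the −log antagonist concentration reducing a double agonist dose to a single-dose response. αE is intrinsic activity.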

Oryctolagus cuniculus [2] = organism: Oryctolagus cuniculus; experiment: Binding affinity to angiotensin 2 receptor in albino New Zealand rabbit aorta relative to [Sar1]AT in absence of UV light
Oryctolagus cuniculus [3] = organism: Oryctolagus cuniculus; experiment: Inactivation of angiotensin 2 receptor in albino New Zealand rabbit aorta assessed as relaxation of angiotensin-induced contraction at 0.4 uM treated for 180 mins followed by UV light exposed for 10 mins relative to control in presence of [Leu8]-AT; assay type: tissue-based; parameters: scale not given: the % may be the effect or the level left
Method in brief: (§2)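 Protection protocol: aortic strips in Krebs at 37 °C were given AT 0.2 μM at 60 and 120 min, then preincubated 15 min with [Leu8]AT 5 μM (final) before the photolabel plus (4'amino)Phe 0.6 mM. After 5 min at maximal contraction, strips were UV-irradiated 10 min and washed only after photolysis. Residual AT response at 280 min was expressed as % of nonirradiated, identically incubated references.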

Oryctolagus cuniculus [4] = organism: Oryctolagus cuniculus; experiment: Inactivation of angiotensin 2 receptor in albino New Zealand rabbit aorta assessed as relaxation of angiotensin-induced contraction at 0.4 uM treated for 180 mins followed by UV light exposed for 10 mins relative to control in presence of noradrenaline; assay type: tissue-based; parameters: scale not given: the % may be the effect or the level left
Method in brief: (§3)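 Strips in Krebs at 37 °C (95% O2/5% CO2, 2.0 g tension) received AT 0.2 μM at 60 and 120 min. The control agonist was noradrenaline for aorta and serotonin for stomach. At 180 min, peptide plus (4'amino)Phe 0.6 mM was added; after 5 min at maximal contraction, strips were UV-irradiated (365 nm black light) for 10 min and washed. AT response at 280 min was expressed as % of nonirradiated references. At least seven experiments; mean ± SE.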

[5] = biological target: T1, Angiotensin II receptor (Rattus norvegicus) (UniProt P29089+P25095+P35351); experiment: Inactivation of angiotensin 2 receptor in Wistar rat aorta assessed as relaxation of angiotensin-induced contraction at 0.1 uM treated for 180 mins followed by UV light exposed for 10 mins relative to control in presence of noradrenaline; method in brief: as §3
Oryctolagus cuniculus [6] = organism: Oryctolagus cuniculus; experiment: Intrinsic activity at angiotensin 2 receptor in albino New Zealand rabbit aorta in absence of UV light; assay type: tissue-based; method in brief: as §1
Oryctolagus cuniculus [7] = organism: Oryctolagus cuniculus; experiment: Inactivation of angiotensin 2 receptor in albino New Zealand rabbit aorta assessed as relaxation of angiotensin-induced contraction at 5 uM treated for 180 mins followed by UV light exposed for 10 mins relative to control in presence of [Leu8]-AT; assay type: tissue-based; parameters: scale not given: the % may be the effect or the level left; method in brief: as §2
Oryctolagus cuniculus [8] = organism: Oryctolagus cuniculus; experiment: Inactivation of angiotensin 2 receptor in albino New Zealand rabbit aorta assessed as relaxation of angiotensin-induced contraction at 5 uM treated for 180 mins followed by UV light exposed for 10 mins relative to control in presence of noradrenaline; assay type: tissue-based; parameters: scale not given: the % may be the effect or the level left; method in brief: as §3
Oryctolagus cuniculus [9] = organism: Oryctolagus cuniculus; experiment: Inactivation of angiotensin 2 receptor in albino New Zealand rabbit aorta assessed as relaxation of angiotensin-induced contraction at 0.2 uM treated for 180 mins followed by UV light exposed for 10 mins relative to control in presence of [Leu8]-AT; assay type: tissue-based; parameters: scale not given: the % may be the effect or the level left; method in brief: as §2
Oryctolagus cuniculus [10] = organism: Oryctolagus cuniculus; experiment: Inactivation of angiotensin 2 receptor in albino New Zealand rabbit aorta assessed as relaxation of angiotensin-induced contraction at 0.2 uM treated for 180 mins followed by UV light exposed for 10 mins relative to control in presence of noradrenaline; assay type: tissue-based; parameters: scale not given: the % may be the effect or the level left; method in brief: as §3
Oryctolagus cuniculus [11] = organism: Oryctolagus cuniculus; experiment: Inactivation of angiotensin 2 receptor in albino New Zealand rabbit aorta assessed as relaxation of angiotensin-induced contraction at 10 uM treated for 180 mins followed by UV light exposed for 10 mins relative to control in presence of noradrenaline; assay type: tissue-based; parameters: scale not given: the % may be the effect or the level left; method in brief: as §3
Oryctolagus cuniculus [12] = organism: Oryctolagus cuniculus; experiment: Inactivation of angiotensin 2 receptor in albino New Zealand rabbit aorta assessed as relaxation of angiotensin-induced contraction at 10 uM treated for 180 mins followed by UV light exposed for 10 mins relative to control in presence of [Leu8]-AT; assay type: tissue-based; parameters: scale not given: the % may be the effect or the level left; method in brief: as §2
[13] = Antagonist activity at angiotensin 2 receptor in albino New Zealand rabbit aorta in absence of UV light; assay type: tissue-based, Oryctolagus cuniculus; method in brief: as §1
[14] = biological target: T1, Angiotensin II receptor (Rattus norvegicus); experiment: Inactivation of angiotensin 2 receptor in Wistar rat stomach assessed as relaxation of angiotensin-induced contraction at 1 uM treated for 180 mins followed by UV light exposed for 10 mins relative to control in presence of serotonin; method in brief: as §3

Row | RBA (Oryctolagus cuniculus [2]) | SMILES | pD2 (Oryctolagus cuniculus [1]) | Intrinsic activity (Oryctolagus cuniculus [6]) | Activity (Oryctolagus cuniculus [11]) | further results
1 | 31% | CNCC(=O)N[C@@H](CCCNC(=N)N)C(=O)N[C@H](C(=O)N[C@@H](Cc1ccc(O)cc1)C(=O)N[C@H](C(=O)N[C@@H](Cc1cnc[nH]1)C(=O)N1CCC[C@H]1C(=O)N[C@@H](Cc1ccc(N=[N+]=[N-])cc1)C(=O)O)C(C)C)C(C)C | 8.72 | 1 | – | Activity (Oryctolagus cuniculus [3]): 103%; Activity (Oryctolagus cuniculus [4]): 100%; inhibition [5]: Active
2 | 13% | CNCC(=O)N[C@@H](CCCNC(=N)N)C(=O)N[C@H](C(=O)N[C@@H](Cc1ccc(O)cc1)C(=O)N[C@H](C(=O)N[C@@H](Cc1cnc[nH]1)C(=O)N1CCC[C@H]1C(=O)N[C@@H](Cc1ccc([N+]#N)cc1)C(=O)O)C(C)C)C(C)C | 8.33 | 1 | – | Activity (Oryctolagus cuniculus [7]): 72%; Activity (Oryctolagus cuniculus [8]): 78%
3 | 69% | CNCC(=O)N[C@@H](CCCNC(=N)N)C(=O)N[C@H](C(=O)N[C@@H](Cc1ccc(O)cc1)C(=O)N[C@H](C(=O)N[C@@H](Cc1cnc[nH]1)C(=O)N1CCC[C@H]1C(=O)N[C@@H](Cc1ccc([N+](=O)[O-])cc1)C(=O)O)C(C)C)C(C)C | 9.07 | 0.46 | – | Activity (Oryctolagus cuniculus [4]): 95%
4 | – | CNCC(=O)N[C@@H](CCCNC(=N)N)C(=O)N[C@H](C(=O)N[C@@H](Cc1ccc(O)cc1)C(=O)N[C@H](C(=O)N[C@@H](Cc1cnc[nH]1)C(=O)N1CCC[C@H]1C(=O)N[C@@H](Cc1ccccc1)C(=O)O)C(C)C)C(C)C (H-[Sar]RVYVHPF-OH) | 9.23 | 1 | – | Activity (Oryctolagus cuniculus [9]): 100%; Activity (Oryctolagus cuniculus [10]): 100%
5 | 0.66% | CNCC(=O)N[C@@H](CCCNC(=N)N)C(=O)N[C@H](C(=O)N[C@@H](Cc1ccc([N+]#N)cc1)C(=O)N[C@H](C(=O)N[C@@H](Cc1cnc[nH]1)C(=O)N1CCC[C@H]1C(=O)N[C@@H](Cc1ccccc1)C(=O)O)C(C)C)C(C)C (H-[Sar]RV[Phe(4-N2+)]VHPF-OH) | 7.05 | 1 | – | –
6 | 1.3% | CNCC(=O)N[C@@H](CCCNC(=N)N)C(=O)N[C@H](C(=O)N[C@@H](Cc1ccc([N+]#N)cc1)C(=O)N[C@H](C(=O)N[C@@H](Cc1cnc[nH]1)C(=O)N1CCC[C@H]1C(=O)N[C@@H](Cc1ccc([N+]#N)cc1)C(=O)O)C(C)C)C(C)C (H-[Sar]RV[Phe(4-N2+)]VHP[Phe(4-N2+)]-OH) | 7.36 | 1 | – | –
7 | 0.26% | CNCC(=O)N[C@@H](CCCNC(=N)N)C(=O)N[C@H](C(=O)N[C@@H](Cc1ccc(N=[N+]=[N-])cc1)C(=O)N[C@H](C(=O)N[C@@H](Cc1cnc[nH]1)C(=O)N1CCC[C@H]1C(=O)N[C@@H](Cc1ccccc1)C(=O)O)C(C)C)C(C)C (H-[Sar]RV[Phe(4-N3)]VHPF-OH) | 6.65 | 0.75 | – | Activity (Oryctolagus cuniculus [7]): 64%; Activity (Oryctolagus cuniculus [8]): 98%
8 | 0.07% | CNCC(=O)N[C@@H](CCCNC(=N)N)C(=O)N[C@H](C(=O)N[C@@H](Cc1ccc(N=[N+]=[N-])cc1)C(=O)N[C@H](C(=O)N[C@@H](Cc1cnc[nH]1)C(=O)N1CCC[C@H]1C(=O)N[C@@H](Cc1ccc(N=[N+]=[N-])cc1)C(=O)O)C(C)C)C(C)C (H-[Sar]RV[Phe(4-N3)]VHP[Phe(4-N3)]-OH) | 6.12 | 0.8 | 100% | Activity (Oryctolagus cuniculus [12]): 92%
9 | 0% | CNCC(=O)N[C@@H](CCCNC(=N)N)C(=O)N[C@H](C(=O)N[C@@H](Cc1ccc([N+](=O)[O-])cc1)C(=O)N[C@H](C(=O)N[C@@H](Cc1cnc[nH]1)C(=O)N1CCC[C@H]1C(=O)N[C@@H](Cc1ccccc1)C(=O)O)C(C)C)C(C)C (H-[Sar]RV[Phe(4-NO2)]VHPF-OH) | < 5 | 0 | 105% | pA2 [13]: < 5; Activity (Oryctolagus cuniculus [12]): 102%; inhibition [14]: inactive
10 | 0.06% | CNCC(=O)N[C@@H](CCCNC(=N)N)C(=O)N[C@H](C(=O)N[C@@H](Cc1ccc([N+](=O)[O-])cc1)C(=O)N[C@H](C(=O)N[C@@H](Cc1cnc[nH]1)C(=O)N1CCC[C@H]1C(=O)N[C@@H](Cc1ccc([N+](=O)[O-])cc1)C(=O)O)C(C)C)C(C)C (H-[Sar]RV[Phe(4-NO2)]VHP[Phe(4-NO2)]-OH) | 6.02 | 0.5 | 99% | –
